Measurements reported in ChEMBL document CHEMBL1132645, “Novel arylpyrazino[2,3-c][1,2,6]thiadiazine 2,2-dioxides as inhibitors of platelet aggregation. 1. Synthesis and pharmacological evaluation” (1999).

Key:
Type in all cases: functional
Oryctolagus cuniculus [1] = organism: Oryctolagus cuniculus; test: Compound was screened for its platelet aggregation induced by arachidonic acid in vitro in rabbit
Method in brief: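 Rabbit citrated PRP, 5 × 10⁵ platelets/μL, compound preincubated in DMSO 10 min at 37 °C, then arachidonic acid 1 mM. Born aggregometry at 5 min, triplicate for each concentration. Value is EC100, the lowest concentration giving complete inhibition, read from concentration–response data.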

Oryctolagus cuniculus [2] = organism: Oryctolagus cuniculus; test: Compound was screened for its platelet aggregation induced by adenosine diphosphate in vitro in rabbit; design: concentration or dose not given beside the values
Method in brief: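 Rabbit citrated PRP (male New Zealand white, 2.5–3.5 kg, cardiac puncture), adjusted to 5 × 10⁵ platelets/μL with PPP. Compound in DMSO preincubated 10 min at 37 °C, then ADP 1–2 μM added. Born aggregometry read at 5 min. Single fixed concentration; result is percent inhibition of maximal amplitude against paired vehicle controls.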

Rattus norvegicus [3] = test: In vivo inhibitory activity after 30 min of 100 mg/kg oral administration induced by arachidonic acid in rats; conditions: 0.5 h
Method in brief: (§1)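 Male Wistar rats, 200–250 g, fasted overnight, were dosed by oral gavage with compound suspended in 0.25% carboxymethylcellulose in 10% Tween 80 (10 mL/kg). Blood was drawn by cardiac puncture under ether at 30 or 120 min and anticoagulated with heparin 1 U/mL final. PRP was diluted to (4–5) × 10⁵ cells/μL. Agonists: AA 0.4 mM, collagen 1–2 μg/mL, I-BOP 225–250 nM. Percent inhibition read at 5 min; 3–5 determinations, mean ± SEM.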

Rattus norvegicus [4] = test: In vivo inhibitory activity after 30 min of 100 mg/kg oral administration induced by collagen in rats; conditions: 0.5 h; method in brief: as §1
Rattus norvegicus [5] = test: In vivo inhibitory activity after 120 min of 100 mg/kg oral administration induced by collagen in rats; conditions: 2 h; method in brief: as §1
Rattus norvegicus [6] = test: In vivo inhibitory activity after 120 min of 100 mg/kg oral administration induced by arachidonic acid in rats; conditions: 2 h; method in brief: as §1
Rattus norvegicus [7] = test: In vivo inhibitory activity after 30 min of 100 mg/kg oral administration induced by I-BOP in rats; conditions: 0.5 h; method in brief: as §1
Rattus norvegicus [8] = test: In vivo inhibitory activity after 120 min of 100 mg/kg oral administration induced by I-BOP in rats; conditions: 2 h; method in brief: as §1
Rattus norvegicus [9] = test: In vivo inhibitory activity after 120 min of 25 mg/kg oral administration induced by arachidonic acid in rats; conditions: 2 h
Rattus norvegicus [10] = test: In vivo inhibitory activity after 120 min of 25 mg/kg oral administration induced by I-BOP in rats; conditions: 2 h
Rattus norvegicus [11] = test: In vivo inhibitory activity after 120 min of 25 mg/kg oral administration induced by collagen in rats; conditions: 2 h
Homo sapiens = organism: Homo sapiens; test: Compound was screened for its platelet aggregation induced by collagen in vitro in human platelets at conc 1 mM
Method in brief: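 Human citrated PRP (blood from consenting volunteers, 3.8% trisodium citrate 9:1; PRP 250g 10 min, PPP 2000g 20 min, room temperature), adjusted to 3 × 10⁵ platelets/μL with PPP. Compounds in DMSO preincubated 10 min at 37 °C. Agonists: AA 1 mM, collagen 1–2 μg/mL, U46619 1.4 μM, I-BOP 225–250 nM. Born turbidimetric aggregometry read 5 min after agonist; inhibition of maximal amplitude versus paired vehicle; 3–4 determinations, mean ± SEM.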

SMILES | EC100 (Oryctolagus cuniculus [1]) | Inhibitory response (Oryctolagus cuniculus [2]) | other results
NC(=O)CN1c2nc(-c3ccccc3)c(-c3ccccc3)nc2C(N)=NS1(=O)=O | 0.003 mg/mL | 47% | –
CN1c2nc(-c3ccccn3)c(-c3ccccn3)nc2C(N)=NS1(=O)=O | 0.003 mg/mL | 43% | –
CN1c2ncc(-c3ccccc3)nc2C(N)=NS1(=O)=O | 0.0003 mg/mL | 43% | –
CN1c2nc(-c3ccco3)c(-c3ccco3)nc2C(N)=NS1(=O)=O | 0.001 mg/mL | 63% | –
CCN1c2nc(C)c(-c3ccccc3)nc2C(N)=NS1(=O)=O | 0.001 mg/mL | 47% | inhibition in vivo at 100 mg/kg (Rattus norvegicus [3]): 20%; inhibition in vivo at 100 mg/kg (Rattus norvegicus [4]): 93.5%; inhibition in vivo at 100 mg/kg (Rattus norvegicus [5]): 47.2%; inhibition in vivo at 100 mg/kg (Rattus norvegicus [6]): 48.8%; inhibition in vivo at 100 mg/kg (Rattus norvegicus [7]): 59.6%; inhibition in vivo at 100 mg/kg (Rattus norvegicus [8]): 50.3%
O=C(O)CCn1c2c(c3ccccc31)CC(NS(=O)(=O)c1ccc(F)cc1)CC2 (stereo not given) | – | – | inhibition in vivo at 25 mg/kg (Rattus norvegicus [9]): 74.2%; inhibition in vivo at 25 mg/kg (Rattus norvegicus [10]): 72.5%; inhibition in vivo at 25 mg/kg (Rattus norvegicus [11]): 95.3%
CCOC(=O)CN1c2nc(-c3ccccc3)c(-c3ccccc3)nc2C(N)=NS1(=O)=O | 0.0001 mg/mL | 30% | –
CCN1c2nc(-c3ccccc3)c(Cl)nc2C(N)=NS1(=O)=O | 0.01 mg/mL | 23% | –
CC(C)(C)OC(=O)CN1c2nc(-c3ccccc3)c(-c3ccccc3)nc2C(N)=NS1(=O)=O | 0.001 mg/mL | 32% | –
CCN1c2nc(-c3ccccc3)c(-c3ccccc3)nc2C(N)=NS1(=O)=O | 0.0003 mg/mL | 46% | inhibition in vivo at 100 mg/kg (Rattus norvegicus [3]): 6.5%; inhibition in vivo at 100 mg/kg (Rattus norvegicus [4]): 82.6%; inhibition in vivo at 100 mg/kg (Rattus norvegicus [5]): 26.3%; inhibition in vivo at 100 mg/kg (Rattus norvegicus [6]): 1%; inhibition in vivo at 100 mg/kg (Rattus norvegicus [7]): 100%; inhibition in vivo at 100 mg/kg (Rattus norvegicus [8]): 30%
NC1=NS(=O)(=O)N(Cc2ccccc2)c2nc(-c3ccccc3)c(-c3ccccc3)nc21 | 0.003 mg/mL | 30% | –
CCOC(=O)CN1c2nc(-c3ccccc3)c(Br)nc2C(N)=NS1(=O)=O | 0.01 mg/mL | 36% | –
CCN1c2nc(-c3cccs3)c(-c3cccs3)nc2C(N)=NS1(=O)=O | 0.003 mg/mL | 43% | –
CCN1c2nc(-c3ccccc3)c(C)nc2C(N)=NS1(=O)=O | 0.001 mg/mL | 59% | –
Nc1ncnc2c1ncn2[C@@H]1O[C@H](CO)[C@@H](O)[C@H]1O [ADENOSINE] | – | 64% | –
CC(=O)Oc1ccccc1C(=O)O [ASPIRIN] | 0.0025 mg/mL | – | inhibition in vivo at 100 mg/kg (Rattus norvegicus [5]): 84.6%; inhibition in vivo at 100 mg/kg (Rattus norvegicus [6]): 93.8%; inhibition in vivo at 100 mg/kg (Rattus norvegicus [8]): 0.9%; inhibition at 1000 µM (Homo sapiens): 94%
Clc1ccccc1CN1CCc2sccc2C1 [TICLOPIDINE] | – | – | inhibition in vivo at 100 mg/kg (Rattus norvegicus [5]): 98.7%; inhibition in vivo at 100 mg/kg (Rattus norvegicus [6]): 0.9%; inhibition in vivo at 100 mg/kg (Rattus norvegicus [8]): 57.1%
